Experiments:
[1] = In vitro inhibition of cytopathic effect was determined against HIV-1 RF in CEM-SS cells using MTS cytoprotection assay; assay type: functional, cell-based
Procedure, shortened: (§1)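 CEM-SS cells from exponential culture, 5 × 10^3 per well, mixed with pretitered HIV-1 RF and serially diluted compound. Incubated 6 days at 37 °C, 5% CO2. MTS added, colour developed overnight at 37 °C, read at 490 nm, expressed as percent of uninfected drug-free control. EC50 is 50% protection from cytopathic effect; CC50 is 50% death of uninfected cells. Triplicates on each of two sister plates, plate values averaged.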

MT4 [2] = test: 50% cell death in uninfected MT-4 cells was determined using MTS cytoprotection assay; assay type: functional; settings: Homo sapiens, in the assay text read “MTT cytoprotection assay” for “MTS cytoprotection assay”
Procedure, shortened: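 MT-4 cells at 6 × 10^5 cells/mL, infected with HIV-1 IIIB or HIV-2 ROD at 100–300 CCID50, or mock-infected. Serial 5-fold compound dilutions, triplicate wells. After 5 days, viability read by MTT reduction at 540 and 690 nm, median OD of three wells. CC50 is 50% drop in OD540 of mock-infected cells; EC50 is 50% protection from viral cytopathic effect.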

[3] = In vitro inhibition of cytopathic effect was determined against HIV-1 IIIB in MT-4 cells using MTT cytoprotection assay; settings: MT4
CEM-SS = test: 50% cell death in uninfected CEM-SS cells was determined using MTS cytoprotection assay; assay type: functional; settings: Homo sapiens; procedure, shortened: as §1
MT4 [4] = test: In vitro inhibition of cytopathic effect was determined against HIV-1 IIIB in MT-4 cells using MTT cytoprotection assay; settings: Homo sapiens

Row | Compound | EC50 [1] | CC50 (MT4 [2]) | EC50 [3] | CC50 (CEM-SS) | EC50 (MT4 [4])
1 | CC(C)CCCC(C)[C@H]1CC[C@H]2[C@@H]3CCC4C[C@@H](CCC=C(c5cc(Cl)c(O)c(C(=O)O)c5)c5cc(Cl)c(O)c(C(=O)O)c5)CC[C@]4(C)[C@H]3CC[C@]12C (some centres undefined) | 5.1 µM | > 125 µM | 3 µM |  | 
2 | CC(C)CCCC(C)[C@H]1CC[C@H]2[C@@H]3CCC4C[C@@H](CCCC(c5cc(Cl)c(O)c(C(=O)NCC(=O)O)c5)c5cc(Cl)c(O)c(C(=O)NCC(=O)O)c5)CC[C@]4(C)[C@H]3CC[C@]12C (some centres undefined) |  | > 125 µM | 39.4 µM | > 200 µM | 
3 | COc1ccc(C(=O)Nc2cc(C(=CCC[C@H]3CC[C@@]4(C)C(CC[C@H]5[C@@H]6CC[C@H](C(C)CCCC(C)C)[C@@]6(C)CC[C@@H]54)C3)c3cc(NC(=O)c4ccc(OC)c(C(=O)O)c4)c(OC)c(C(=O)O)c3)cc(C(=O)O)c2OC)cc1C(=O)O (some centres undefined) | 28.6 µM | 81 µM | 8.4 µM | 47 µM | 
4 | CC(C)CCCC(C)[C@H]1CC[C@H]2[C@@H]3CCC4C[C@@H](CCC=C(c5cc(Cl)c(OCc6ccc(C(=O)O)cc6)c(C(=O)O)c5)c5cc(Cl)c(OCc6ccc(C(=O)O)cc6)c(C(=O)O)c5)CC[C@]4(C)[C@H]3CC[C@]12C (some centres undefined) | 0.5 µM | 89 µM |  |  | 
5 | CC(C)CCCC(C)[C@H]1CC[C@H]2[C@@H]3CCC4C[C@@H](CCC=C(c5cc(Cl)c(OCc6ccc(-c7ccc(C(=O)O)cc7)cc6)c(C(=O)O)c5)c5cc(Cl)c(OCc6ccc(-c7ccc(C(=O)O)cc7)cc6)c(C(=O)O)c5)CC[C@]4(C)[C@H]3CC[C@]12C (some centres undefined) | > 100 µM | 100 µM | > 100 µM |  | 
6 | CC(C)CCCC(C)[C@H]1CC[C@H]2[C@@H]3CCC4C[C@@H](CCC=C(c5cc(Cl)c(O)c(C(=O)NCCC(=O)O)c5)c5cc(Cl)c(O)c(C(=O)NCCC(=O)O)c5)CC[C@]4(C)[C@H]3CC[C@]12C (some centres undefined) |  | > 125 µM | 73.8 µM | > 200 µM | 
7 | CC(C)CCCC(C)[C@H]1CC[C@H]2[C@@H]3CCC4C[C@@H](CCC=C(c5cc(Cl)c(OCc6ccccc6C(=O)O)c(C(=O)O)c5)c5cc(Cl)c(OCc6ccccc6C(=O)O)c(C(=O)O)c5)CC[C@]4(C)[C@H]3CC[C@]12C (some centres undefined) | 39.8 µM |  | > 37 µM |  | 
8 | CC(C)CCCC(C)[C@H]1CC[C@H]2[C@@H]3CCC4C[C@@H](CCC=C(c5cc(Cl)c(OCc6ccc(-c7ccccc7C(=O)O)cc6)c(C(=O)O)c5)c5cc(Cl)c(OCc6ccc(-c7ccccc7C(=O)O)cc6)c(C(=O)O)c5)CC[C@]4(C)[C@H]3CC[C@]12C (some centres undefined) | 5.2 µM |  | 10.1 µM |  | 
9 | CC(C)CCCC(C)[C@H]1CC[C@H]2[C@@H]3CCC4C[C@@H](CCC=C(c5cc(Cl)c(OCc6ccc(-c7cccc(C(=O)O)c7)cc6)c(C(=O)O)c5)c5cc(Cl)c(OCc6ccc(-c7cccc(C(=O)O)c7)cc6)c(C(=O)O)c5)CC[C@]4(C)[C@H]3CC[C@]12C (some centres undefined) | 6.1 µM | 79 µM | 12 µM |  | 
10 | CC(C)CCCC(C)[C@H]1CC[C@H]2[C@@H]3CCC4C[C@@H](CCC=C(c5cc(Cl)c(O)c(C(=O)NCC(=O)OC(C)(C)C)c5)c5cc(Cl)c(O)c(C(=O)NCC(=O)OC(C)(C)C)c5)CC[C@]4(C)[C@H]3CC[C@]12C (some centres undefined) |  | > 125 µM | > 125 µM | > 125 µM | 
11 | CC(C)CCCC(C)[C@H]1CC[C@H]2[C@@H]3CCC4C[C@@H](CCCC(c5cc(Cl)c(O)c(C(=O)N[C@@H](CCC(=O)O)C(=O)O)c5)c5cc(Cl)c(O)c(C(=O)N[C@@H](CCC(=O)O)C(=O)O)c5)CC[C@]4(C)[C@H]3CC[C@]12C (some centres undefined) |  | > 125 µM | 10.3 µM | 34 µM | 
12 | CC(C)CCCC(C)[C@H]1CC[C@H]2[C@@H]3CCC4C[C@@H](CCC=C(c5cc(Cl)c(O)c(C(=O)N[C@@H](CC(=O)O)C(=O)O)c5)c5cc(Cl)c(O)c(C(=O)N[C@@H](CC(=O)O)C(=O)O)c5)CC[C@]4(C)[C@H]3CC[C@]12C (some centres undefined) |  | > 125 µM |  | 90 µM | 
13 | CC(C)CCCC(C)[C@H]1CC[C@H]2[C@@H]3CCC4C[C@@H](CCC=C(c5cc(Cl)c(OCc6cccc(C(=O)O)c6)c(C(=O)O)c5)c5cc(Cl)c(OCc6cccc(C(=O)O)c6)c(C(=O)O)c5)CC[C@]4(C)[C@H]3CC[C@]12C (some centres undefined) |  | 76 µM |  |  | 
14 | CC(C)CCCC(C)[C@H]1CC[C@H]2[C@@H]3CCC4C[C@@H](CCC=C(c5cc(Cl)c(O)c(C(=O)N[C@@H](CCC(=O)O)C(=O)O)c5)c5cc(Cl)c(O)c(C(=O)N[C@@H](CCC(=O)O)C(=O)O)c5)CC[C@]4(C)[C@H]3CC[C@]12C (some centres undefined) |  | > 125 µM | 8.9 µM | 82 µM | 
15 | CC(C)CCCC(C)[C@H]1CC[C@H]2[C@@H]3CCC4C[C@@H](CCCC(c5cc(Cl)c(OCc6ccc(C(=O)O)cc6)c(C(=O)O)c5)c5cc(Cl)c(OCc6ccc(C(=O)O)cc6)c(C(=O)O)c5)CC[C@]4(C)[C@H]3CC[C@]12C (some centres undefined) | 4.8 µM | > 125 µM | 5.1 µM | > 200 µM | 
16 | CC(C)CCCC(C)[C@H]1CC[C@H]2[C@@H]3CCC4C[C@@H](CCC=C(c5cc(Cl)c(O)c(C(=O)NCC(=O)O)c5)c5cc(Cl)c(O)c(C(=O)NCC(=O)O)c5)CC[C@]4(C)[C@H]3CC[C@]12C (some centres undefined) | 3.4 µM | > 125 µM |  | > 200 µM | 57.6 µM
17 | CC(C)CCCC(C)[C@H]1CC[C@H]2[C@@H]3CCC4C[C@@H](CCC=C(c5cc(Cl)c(OCc6ccc(CC(=O)O)cc6)c(C(=O)O)c5)c5cc(Cl)c(OCc6ccc(CC(=O)O)cc6)c(C(=O)O)c5)CC[C@]4(C)[C@H]3CC[C@]12C (some centres undefined) | 1.8 µM |  | 4.1 µM |  | 
18 | CC(C)CCCC(C)[C@H]1CC[C@H]2[C@@H]3CCC4C[C@@H](CCC=C(c5cc(Cl)c(O)c(C(=O)N[C@@H](CC(C)C)C(=O)O)c5)c5cc(Cl)c(O)c(C(=O)N[C@@H](CC(C)C)C(=O)O)c5)CC[C@]4(C)[C@H]3CC[C@]12C (some centres undefined) | 40 µM | > 125 µM | 63.4 µM | > 200 µM | 
19 | COc1c(Cl)cc(Cc2cc(C(=CCC[C@H]3CC[C@@]4(C)C(CC[C@H]5[C@@H]6CC[C@H](C(C)CCCC(C)C)[C@@]6(C)CC[C@@H]54)C3)c3cc(Cc4cc(Cl)c(OC)c(C(=O)O)c4)c(OC)c(C(=O)O)c3)cc(C(=O)O)c2OC)cc1C(=O)O (some centres undefined) | 2.9 µM | 41 µM | 12.5 µM | 50 µM | 
20 | CC(C)CCCC(C)[C@H]1CC[C@H]2[C@@H]3CCC4C[C@@H](CCC=C(c5cc(Cl)c(O)c(C(=O)N[C@@H](Cc6ccccc6)C(=O)O)c5)c5cc(Cl)c(O)c(C(=O)N[C@@H](Cc6ccccc6)C(=O)O)c5)CC[C@]4(C)[C@H]3CC[C@]12C (some centres undefined) | > 200 µM | 62 µM | > 62 µM | > 200 µM | 

From ChEMBL document CHEMBL1134356, “Correlation of anti-HIV activity with anion spacing in a series of cosalane analogues with extended polycarboxylate pharmacophores” (J Med Chem, 2001)
